# Assay results from ChEMBL document CHEMBL1132171, “Synthesis and antitumor activity of novel thioester derivatives of leinamycin” (J Med Chem, 1999).
# Experiments:
# HeLa = assay: In vitro antiproliferative activity against HeLa S3 cells; format: functional, cell-based; details: Homo sapiens
# Summary of the method: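 HeLa S3 cells precultured 24 h in 96-well plates, then exposed to compound for 72 h. Growth inhibition read on day 4 by neutral red dye uptake.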
# Mus musculus [1] = assay: Optimal dose for in vivo antitumor activity against sarcoma 180 infected mice; format: functional
# Summary of the method: (§1)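 ddY mice given sarcoma 180 cells in the axillary region on day 0. Single iv dose on day 1. Tumor volume expressed as treated/control ratio. Optimal dose reported.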
# [2] = Half-life determined by HPLC ([…]); format: ADME
# Summary of the method: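 Stability read by HPLC at 330 nm. Compound at 20 μg/mL in pH 7 phosphate buffer/acetonitrile (4:1), 37 °C, half-life derived.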
# Mus musculus [3] = assay: In vivo antitumor activity against sarcoma 180 infected mice was determined as treated versus control of tumor volume; format: functional; summary of the method: as §1
SMILES,IC50 (HeLa) [nM],half-life [2] [h],OD (Mus musculus [1]) [mg/kg],T/C (Mus musculus [3])
C/C1=C\[C@@H](O)C(=O)/C=C/C=Cc2csc(n2)[C@@H](C)N2C(=O)C[C@@]([C@@](C)(O)C(=O)SCc3oc(=O)oc3C)(CC1)[S+]2[O-] (stereo not given in full),4.6,16,2,0.67
COC1(O[C@@H]2/C=C(\C)CC[C@]3([C@@](C)(O)C(=O)SCc4oc(=O)oc4C)CC(=O)N([C@H](C)c4nc(cs4)/C=C/C=C/C2=O)[S+]3[O-])CCOCC1 (stereo not given in full),1.4,18,8,0.25
COCO[C@@H]1/C=C(\C)CC[C@]2([C@@](C)(O)C(=O)SCc3oc(=O)oc3C)CC(=O)N([C@H](C)c3nc(cs3)C=C/C=C/C1=O)[S+]2[O-] (stereo not given in full),0.17,24,2,0.58
C/C1=C\[C@@H](O[C@H]2CCCCO2)C(=O)/C=C/C=C/c2csc(n2)[C@@H](C)N2C(=O)C[C@@]([C@@](C)(O)C(=O)SCc3oc(=O)oc3C)(CC1)[S+]2[O-] (stereo not given in full),2.4,30,8,0.63
C/C1=C\[C@@H](O[C@@H]2CCCCO2)C(=O)/C=C/C=C/c2csc(n2)[C@@H](C)N2C(=O)C[C@@]([C@@](C)(O)C(=O)SCc3oc(=O)oc3C)(CC1)[S+]2[O-] (stereo not given in full),0.67,30,8,0.26
C/C1=C\[C@@H](O)C(=O)/C=C/C=C\c2csc(n2)[C@@H](C)NC(=O)C[C@@]2(CC1)[S+]([O-])SC(=O)[C@]2(C)O (stereo not given in full) [LEINAMYCIN],–,6,2,0.49

# More lines, main results first:
IC50 (HeLa) [nM],half-life [2] [h],SMILES,OD (Mus musculus [1]) [mg/kg],T/C (Mus musculus [3])
1300,> 24,CCOC(=O)CSC(=O)[C@](C)(O)[C@@]12CC/C(C)=C/[C@@H](O)C(=O)/C=C/C=Cc3csc(n3)[C@@H](C)N(C(=O)C1)[S+]2[O-] (stereo not given in full),16,0.98
3.9,24,CC(=O)O[C@@H]1/C=C(\C)CC[C@]2([C@@](C)(O)C(=O)SCc3oc(=O)oc3C)CC(=O)N([C@H](C)c3nc(cs3)C=C/C=C/C1=O)[S+]2[O-] (stereo not given in full),2,0.38
830,18,CSC(=O)[C@](C)(O)[C@@]12CC/C(C)=C/[C@@H](O)C(=O)/C=C/C=Cc3csc(n3)[C@@H](C)N(C(=O)C1)[S+]2[O-] (stereo not given in full),16,0.94
